The values below come from ChEMBL document CHEMBL1134965, “Discovery and biological characterization of capromorelin analogues with extended half-lives” (Bioorg Med Chem Lett, 2002).

In general, Cmax refers to the highest concentration seen after dosing. By Ki is commonly meant a dissociation constant, usually derived from enzyme kinetics or from competition with a known ligand. As a reminder, the clearance is a measure of how efficiently the substance is removed, as volume per time. Read a high clearance as efficient removal. As a reminder, the half-life is the time in which the quantity being followed falls by half. Low readings indicate fast loss, high ones slow loss. Usually bioavailability stands for dose-corrected exposure relative to a reference, in per cent. A low value points to poor availability. One may read the Tmax as the time at which the peak concentration occurs. The Vd is the apparent volume that relates the amount in the body to the concentration in plasma or blood. High values mean extensive tissue distribution, low ones confinement near the circulation. What is called logD is lipophilicity at a set pH, counting ionised and neutral species. A high value points to a more lipophilic compound. A word on the ED50: it is the dose that gives a 50% effect, or the effect in half of the subjects. A low value points to greater potency.

Data set [1] is described as follows: Maximum plasma concentration at a 1 mg/kg oral dose in male and female Beagle dogs. Type of data set: ADME, organism-based, Canis lupus familiaris. The arrangement: dose 1 mg/kg, route oral. Particulars: both, dog. Summed up: (§1)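 Male and female beagle dogs given a single 1 mgA/kg oral dose (free base equivalents). Plasma profile gave Cmax, Tmax and apparent oral t1/2.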

Data set [2] has as its target Growth hormone secretagogue receptor type 1 (Homo sapiens, UniProt Q92847). Kind of data set: In vitro binding affinity against human type 1a growth hormone secretagogue receptor (hGHS-R1a), using [125I]ghrelin as radioligand. Summed up:
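Competitive displacement of [125I]-ghrelin from membranes of HEK293 cells over-expressing hGHS-R1a. Ki values are the average of duplicate experiments.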

A short description of data set [3]: Plasma clearance was determined in canine following intravenous (iv) administration of drug (1 mg/kg). The format is ADME, organism-based, Canis lupus familiaris. Particulars: dog. Summed up:
(§2)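 Male beagle dogs given 1 mg/kg intravenously. Plasma sampling gave clearance, volume of distribution and elimination half-life, with half-life calculated over 0–8 h.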

Data set [4] in a line: Plasma elimination half-life (08 h) was determined in canine following intravenous (iv) administration (1 mg/kg). The format is ADME, organism-based, Canis lupus familiaris. The note with it: dog. Summed up:
as §2

Data set [5] is described as follows: (§3) Bioavailability. Type of data set: ADME, organism-based, Canis lupus familiaris. The note with it: dog, in vivo. Summed up:
(§4)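 Bioavailability of the free base from a 1 mgA/kg oral dose compared with a 1 mgA/kg iv dose. Measured in female Sprague–Dawley rats and in male and female beagle dogs.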

A short description of data set [6]: Time taken by the compound to achieve maximum plasma concentration at a 1 mg/kg oral dose in female Sprague-Dawley rats. Type of data set: ADME, organism-based. The arrangement: dose 1 mg/kg, route oral. The note with it: rat. Summed up:
(§5)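 Female Sprague–Dawley rats dosed orally at 1 mgA/kg (free base equivalents). Plasma concentration–time profile gave Cmax, Tmax and apparent oral t1/2.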

Data set [7] in a line: Volume of distribution was determined in female Sprague-Dawley rats following intravenous (iv) administration of drug (1 mg/kg). Type of data set: ADME, organism-based. The note with it: rat, in vivo. Summed up: (§6)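 Female Sprague–Dawley rats given a 1 mgA/kg (free base equivalents) iv dose. Plasma drug levels gave mean Vd, CL and t1/2.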
The nature of data set [8]: (§7) Oral half life was determined. Type of data set: ADME, organism-based. The note with it: rat, in vivo. Summed up:
as §5

Data set [9] is described as follows: Maximum plasma concentration at a 1 mg/kg oral dose in female Sprague-Dawley rats. Type of data set: ADME, organism-based. Particulars: rat. The arrangement: dose 1 mg/kg, route oral. Summed up: as §5
Data set [10] can be described thus: Plasma elimination half-life was determined in female Sprague-Dawley rats following intravenous (iv) administration of drug (1 mg/kg). The note with it: rat. The format is ADME, organism-based. Summed up:
as §6

The species entered for data set [11] is Rattus norvegicus. Kind of data set: In vitro effective concentration required for 50% stimulation of GH release in rat pituitary cell cultures. The format is functional. The note with it: Pituitary gland cell. Summed up: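 Rat pituitary cell cultures exposed to compound. Released GH was quantified by rat-specific double-antibody radioimmunoassay. EC50 is the average of triplicate experiments.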

Data set [12] in a line: Lipophilicity by octanol water distribution coefficient. The format is physicochemical.
Data set [13] can be described thus: as §3. Type of data set: ADME, organism-based. Particulars: rat, in vivo. Summed up: as §4
Data set [14] can be described thus: Time taken by the compound to achieve maximum plasma concentration at a 1 mg/kg oral dose in male and female Beagle dogs. Type of data set: ADME, organism-based, Canis lupus familiaris. The arrangement: dose 1 mg/kg, route oral. The note with it: both, dog. Summed up:
as §1

The nature of data set [15]: Plasma clearance was determined in female Sprague-Dawley rats following intravenous (iv) administration of drug (1 mg/kg). Type of data set: ADME, organism-based. The note with it: rat. Summed up:
as §6

Data set [16] can be described thus: Volume of distribution was determined in canine following intravenous (iv) administration of drug (1 mg/kg). Type of data set: ADME, organism-based, Canis lupus familiaris. The note with it: dog, in vivo. Summed up:
as §2

The nature of data set [17]: as §7. Type of data set: ADME, organism-based, Canis lupus familiaris. Particulars: dog, in vivo. Summed up: as §5
For data set [18], the system named is Rattus norvegicus. Kind of data set: In vivo effective dose required for 50% stimulation of GH release in anesthetized rat model. Type of data set: functional. Summed up:
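Anesthetized Wistar rats given compound iv, with GH release as read-out. ED50 (mg/kg) is the average of triplicate experiments.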

Growth hormone secretagogue receptor type 1, sequence (Q92847 whole entry): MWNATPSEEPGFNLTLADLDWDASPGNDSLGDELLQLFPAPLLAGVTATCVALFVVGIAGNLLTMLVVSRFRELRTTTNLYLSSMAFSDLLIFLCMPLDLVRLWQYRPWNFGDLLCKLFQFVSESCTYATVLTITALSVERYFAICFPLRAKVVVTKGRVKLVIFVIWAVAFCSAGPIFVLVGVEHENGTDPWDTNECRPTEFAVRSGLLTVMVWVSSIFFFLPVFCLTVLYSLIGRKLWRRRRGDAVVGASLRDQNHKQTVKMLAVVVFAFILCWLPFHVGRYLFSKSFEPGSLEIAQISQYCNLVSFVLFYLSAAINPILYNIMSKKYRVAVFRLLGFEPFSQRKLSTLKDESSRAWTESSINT

As to `CC(C)(N)C(=O)N[C@H](COCc1ccc(F)cc1F)C(=O)N1CCC2=NN(CC(F)(F)F)C(=O)[C@]2(Cc2ccccn2)C1`, the values for the Cmax in data set [1] and in data set [9] were 260 ng/mL and 88 ng/mL, respectively. This molecule also showed a Ki in data set [2] of 5 nM. Besides, the clearance in [3] was 5.3 mL/min/kg; in [15] it was 46 mL/min/kg. The half-life in [4] was 3.7 h; in [8] it was 3.9 h; in [10], 1.9 h; in [17], 4.2 h. Further, the values for the bioavailability in data set [5] and in [13] were 77% and 59%, respectively. Also, the Tmax in data set [6] is 0.25 h; in [14], 1.3 h. For the same molecule, the Vd was determined as 4.9 L/kg in [7] and 1.5 L/kg in data set [16]. In the data set filed under Rattus norvegicus [11], the EC50 was found to be 3 nM. The molecule further displayed a logD in data set [12] of 1.6. This molecule registered an ED50 with Rattus norvegicus [18] of 0.1 mg/kg.
`CN1N=C2CCN(C(=O)[C@@H](COCc3ccc(F)c(F)c3)NC(=O)C(C)(C)N)CC2(Cc2ccccc2)C1=O` (stereo not given in full) had a Ki in [2] of 18 nM. Further, in data set [3], the clearance is 17 mL/min/kg. The half-life in data set [4] was 2.7 h. Also, the EC50 in the data set listed under Rattus norvegicus [11] came out at 10 nM. In addition, in [12], the logD stood at 1.7. The Vd in [16] was 3.5 L/kg. This molecule displayed an ED50 in the data set with Rattus norvegicus [18] of 0.3 mg/kg.
For `CC(C)(N)C(=O)N[C@H](COCc1ccc(F)c(F)c1)C(=O)N1CCC2=NN(CC(F)(F)F)C(=O)C2(Cc2ccccc2)C1` (stereo not given in full), the Ki in [2] is 0.45 nM. In data set [3], the clearance is 13 mL/min/kg. This molecule had a half-life in data set [4] of 4.7 h. Further, the EC50 in the data set listed under Rattus norvegicus [11] was found to be 2 nM. This molecule registered a logD in [12] of 3. For the same molecule, the Vd in [16] stood at 5.1 L/kg. Moreover, the ED50 with Rattus norvegicus [18] is > 10 mg/kg.
`CC(C)(N)C(=O)N[C@H](COCc1ccccc1)C(=O)N1CCC2=NN(C(C)(C)C)C(=O)C2(Cc2ccccc2)C1` (stereo not given in full): in data set [3], the clearance amounted to 13 mL/min/kg. In [4], this molecule had a half-life of 2.5 h. In data set [12], the logD stood at 2.9. Also, the Vd in data set [16] is 2.2 L/kg.
`CC(C)(N)C(=O)N[C@H](COCc1ccc(F)c(F)c1)C(=O)N1CCC2=NN(C(C)(C)C)C(=O)C2(Cc2ccccc2)C1` (stereo not given in full) registered a Ki in [2] of 0.34 nM. This molecule had a clearance in [3] of 19 mL/min/kg. The half-life in [4] is 3.9 h. For the same molecule, the EC50 in the data set filed under Rattus norvegicus [11] stood at 4 nM. Further, in data set [12], the logD worked out at 2.9. In addition, the Vd in [16] was 5.9 L/kg. The ED50 with Rattus norvegicus [18] is > 10 mg/kg.
In turn, `CN1N=C2CCN(C(=O)[C@@H](COCc3ccccc3)NC(=O)C(C)(C)N)C[C@@]2(Cc2ccccc2)C1=O` [CAPROMORELIN] came in with a Ki in data set [2] of 7 nM. In addition, the clearance in [3] came out at 19 mL/min/kg. In [4], the half-life is 1.3 h. In the data set listed under Rattus norvegicus [11], this molecule came in with an EC50 of 3 nM. The logD in data set [12] stood at 1.7. In [16], this molecule displayed a distribution volume (Vd) of 2 L/kg. The same molecule displayed an ED50 in the data set with Rattus norvegicus [18] of 0.05 mg/kg.
